Laboratory results published in PMC10651777 (Blood, 2022).

How the values were obtained:
[1] = Plasma pharmacokinetics at steady state; type: in vivo, human; settings: for Cmax: human, plasma, oral, Mean Cmax, steady state
Method in brief: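 Patients with relapsed/refractory AML or secondary AML received venetoclax daily on days 1–28 (3–5-day ramp-up to 400, 600 or 800 mg) plus idasanutlin 150, 200 or 400 mg daily or 300 mg twice daily on days 1–5 of 28-day cycles. Noncompartmental analysis of venetoclax plasma concentration–time data; summary statistics of steady-state Cmax and trough. Data from 49 patients across 5 cohorts.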

[2] = system: R/R AML and newly diagnosed patients with AML unfit for intensive chemotherapy; settings: ven monotherapy; cited from earlier work
MIC-1 = settings: day 5 of treatment, 100 mg daily for 5 days, PV; cited from earlier work
[3] = system: Macrophage inhibitory cytokine-1 (MIC-1); experiment: Serum MIC-1 ELISA; type: in vivo, human; settings: day 5; idasa 150 to 400 mg daily for 5 days
Method in brief: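 Serum from patients with relapsed/refractory or secondary AML on venetoclax plus idasanutlin. Idasanutlin was given daily or twice daily on days 1–5 of 28-day cycles. MIC-1 was quantified by a human GDF-15 immunoassay kit (ELISA).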

AML = settings: idasa monotherapy, cited from earlier work
[4] = Cohort B1.2.1, n = 5, ven 600 mg, idasa 150 mg

| Cmax [1, 4] [ng/mL] | Impact of the coadministration of idasa on ven pharmacokinetics ([1]; in vivo) | Pharmacokinetics of ven in this combination ([1]; vs historical ven monotherapy) | Cmax ([1]; 400 mg, Cohort B4, n = 8, ven 400 mg, idasa 400 mg) [ng/mL] | MIC-1 increases [3] | SMILES | All-grade diarrhea rate [2] [%] | All-grade nausea rate [2] [%] | All-grade vomiting rate [2] [%] | CR/CRi rate (CRc) [2] [%] | Rate of grade ≥3 diarrhea [2] [%] | Rate of grade ≥3 nausea [2] [%] | Plasma MIC-1 levels increase (MIC-1) [fold] | All-grade diarrhea rate (AML; 400-800 mg twice daily microprecipitated bulk powder) [%] | All-grade nausea rate (AML) [%] | All-grade vomiting rate (AML) [%] | CR/CRi/MLFS rate (antileukemic response) (AML) [%] | Rate of grade ≥3 diarrhea (AML) [%] | Rate of grade ≥3 nausea (AML) [%] |
| --- | --- | --- | --- | --- | --- | --- | --- | --- | --- | --- | --- | --- | --- | --- | --- | --- | --- | --- |
| 1450 | no significant impact | comparable to ven monotherapy |  |  | CC1(C)CCC(CN2CCN(c3ccc(C(=O)NS(=O)(=O)c4ccc(NCC5CCOCC5)c([N+](=O)[O-])c4)c(Oc4cnc5[nH]ccc5c4)c3)CC2)=C(c2ccc(Cl)cc2)C1 [ven, Venetoclax] | 56 | 59 | 41 | 19 | 6 | 6 |  |  |  |  |  |  |  |
| 3220 |  |  | 7110 | 10- to 20 fold | COc1cc(C(=O)O)ccc1NC(=O)[C@@H]1N[C@@H](CC(C)(C)C)[C@](C#N)(c2ccc(Cl)cc2F)[C@H]1c1cccc(Cl)c1F [idasa, idasanutlin] |  |  |  |  |  |  | 4.8 | 91.3 | 73.9 | 39.1 | 21 | 23.9 | 0 |
